ChEMBL document CHEMBL1141646, “Microwave-assisted synthesis and antimicrobial activities of flavonoid derivatives” (Bioorg Med Chem Lett, 2008)
Values after ≈ are worked out from the molar mass of the structure shown. Active and inactive are the calls of the source. The rule behind the calls is not given here.

Legend:
Type in all cases: functional, organism-based
Staphylococcus aureus [1] = assay: Antibacterial activity against methicillin-resistant Staphylococcus aureus NCTC 10442 by paper disc diffusion method
Escherichia coli = assay: Antibacterial activity against Escherichia coli by paper disc diffusion method
Aspergillus niger = assay: Antifungal activity against Aspergillus niger NCTC 275 after 4 days; conditions: NCTC 275, 96 h
In short: (§1)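 Compounds were incorporated into agar medium at final concentrations of 200, 100, 50 and 10 µg/mL. A disc of fungal mycelium was placed at the centre of each Petri dish. Plates were incubated at 37 °C until the control plates reached full growth (4 days). Inhibition diameter was then measured and IC50 derived. Values are means of replicates.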

Fusarium oxysporum = assay: Antifungal activity against Fusarium oxysporum after 4 days; conditions: 96 h; in short: as §1
Staphylococcus aureus [2] = assay: Antibacterial activity against methicillin-resistant Staphylococcus aureus NCTC 10442 assessed as protein content after 3 hrs by bradford method; conditions: NCTC 10442, 3 h
In short: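 MRSA exposed to compounds dissolved in DMSO, with a DMSO-only negative control and gentamycin at the same concentrations in sterile water as positive control. Incubated 3 h at 37 °C; growth read as protein content by the Bradford method and plotted against compound concentration.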

Row | SMILES | Activity (Staphylococcus aureus [1]) | Activity (Escherichia coli) | IC50 (Aspergillus niger) | IC50 (Fusarium oxysporum) | IC50 (Staphylococcus aureus [2])
1 | O=c1cc(C2CCCCC2)oc2ccc(Br)cc12 | Active | inactive | 90.4 µg/mL (≈ 294 µM) | 107 µg/mL (≈ 347 µM) | 12000 µg/mL (≈ 39100 µM)
2 | O=c1cc(-c2ccc(F)cc2)oc2ccc(Br)cc12 | – | – | 142 µg/mL (≈ 444 µM) | 682 µg/mL (≈ 2140 µM) | –
3 | COc1ccc2c(=O)cc(-c3cc(Cl)cc(Cl)c3)oc2c1 | – | – | 178 µg/mL (≈ 553 µM) | 10600 µg/mL (≈ 33000 µM) | –
4 | O=c1cc(-c2cc(C(F)(F)F)cc(C(F)(F)F)c2)oc2ccc(Br)cc12 | – | – | 60.3 µg/mL (≈ 138 µM) | 65.2 µg/mL (≈ 149 µM) | –
5 | O=c1cc(-c2ccccc2)oc2ccc(Br)cc12 [6-BROMOFLAVONE] | – | – | 77.1 µg/mL (≈ 256 µM) | 26900 µg/mL (≈ 89400 µM) | –
6 | COc1ccc2oc(C3CCCCC3)cc(=O)c2c1 | Active | inactive | 58.9 µg/mL (≈ 228 µM) | 117 µg/mL (≈ 452 µM) | 69.6 µg/mL (≈ 269 µM)
7 | COc1ccc2c(=O)cc(-c3ccc(Br)cc3)oc2c1 | – | – | 28.2 µg/mL (≈ 85.2 µM) | 176 µg/mL (≈ 531 µM) | –
8 | COc1ccc2oc(-c3cc(C(F)(F)F)cc(C(F)(F)F)c3)cc(=O)c2c1 | – | – | 93.4 µg/mL (≈ 241 µM) | 177 µg/mL (≈ 457 µM) | –
9 | COc1ccc(-c2cc(=O)c3cc(Br)ccc3o2)cc1 | – | – | 83.4 µg/mL (≈ 252 µM) | 2250 µg/mL (≈ 6790 µM) | –
10 | O=c1cc(-c2ccc(Cl)cc2)oc2ccc(Br)cc12 | – | – | 157 µg/mL (≈ 469 µM) | 282 µg/mL (≈ 840 µM) | –
11 | COc1ccc2oc(-c3ccc(Cl)cc3)cc(=O)c2c1 | – | – | 41.9 µg/mL (≈ 146 µM) | 1430 µg/mL (≈ 4980 µM) | –
